pIC50: −log10 of the molar value.
How the values were obtained:
Human alphaherpesvirus 1 [1] = test: Inhibition of herpes simplex virus (HSV-1) in yield reduction assay; type: functional, organism-based
Mus musculus [2] = test: Compound was evaluated for percent mortality of mice inoculated with murine cytomegalovirus at a concentration of 16.7 mg/kg at 48 h; type: organism-based; set-up: dose 16.7 mg/kg; details: in vivo
How it was run: (§1)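 Three-week-old female Swiss Webster mice inoculated ip with 2×10^5 PFU MCMV Smith strain. Groups of 15 dosed ip twice daily for 5 days, starting 6, 24 or 48 h post-inoculation. Held 21 days with daily mortality checks. Final mortality and mean day of death (dying animals) computed. Mortality versus placebo by Fisher Exact Test, MDD by Mann–Whitney U-rank test.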

Mus musculus [3] = test: Compound was evaluated for mean day of death at 50 mg/kg at 24 h; type: functional; how it was run: as §1
Mus musculus [4] = test: Compound was evaluated for 15 mice treated ip twice daily for 5 days at a dose of 5.6 mg/kg followed (MCMV) virus inoculation; type: functional; details: route intraperitoneal
Mus musculus [5] = test: Compound was evaluated for 15 mice treated ip twice daily for 5 days at a dose of 16.7 mg/kg at 48 hr followed (MCMV) virus inoculation; type: functional; details: route intraperitoneal; how it was run: as §1
Mus musculus [6] = test: Compound was evaluated for mean day of death at 1.9 mg/kg at 6 h; type: functional; how it was run: as §1
Mus musculus [7] = test: Compound was evaluated for 15 mice treated ip twice daily for 5 days at a dose of 5.6 mg/kg at 6 hr followed (MCMV) virus inoculation; type: functional; details: route intraperitoneal; how it was run: as §1
Mus musculus [8] = test: Compound was evaluated for 15 mice treated ip twice daily for 5 days at a dose of 50 mg/kg at 6 hr followed (MCMV) virus inoculation; type: functional; details: route intraperitoneal; how it was run: as §1
Neoplastic cell line = test: Compound was evaluated for cytotoxic activity against KB cells.; type: functional, cell-based; details: Homo sapiens
How it was run: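 KB cells grown in MEM(H) + 5% FBS. Compound effects measured on radiolabelled precursor incorporation into DNA, RNA and protein. IC50s from linear regression of percent inhibition vs log concentration. The three IC50s were averaged, with 2–5 experiments averaged. Runs rejected if the acyclovir/ganciclovir control deviated >1.5 SD from its mean.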

Mus musculus [9] = test: Compound was evaluated for mean day of death at 5.6 mg/kg at 6 h; type: functional; how it was run: as §1
Mus musculus [10] = test: Compound was evaluated for mean day of death at 50 mg/kg at 48 h; type: functional; how it was run: as §1
Mus musculus [11] = test: Compound was evaluated for 15 mice treated ip twice daily for 5 days at a dose of 5.6 mg/kg at 24 hr followed (MCMV) virus inoculation; type: functional; details: route intraperitoneal; how it was run: as §1
Mus musculus [12] = test: Compound was evaluated for mean day of death at 16.7 mg/kg at 6 h; type: functional; how it was run: as §1
[13] = Inhibition of herpes simplex virus (HSV-2) in human foreskin fibroblasts cell lines was determined by plaque assay; details: Fibroblast
Mus musculus [14] = test: Compound was evaluated for mean day of death at 5.6 mg/kg at 48 h; type: functional; how it was run: as §1
[15] = Inhibition of herpes simplex virus type 1(HSV-1) in mouse embryo fibroblasts cell lines was determined by plaque assay; details: Fibroblast
[16] = Cytotoxicity of human simplex virus type 1 in monkey kidney cells; type: functional, cell-based; details: Cercopithecidae
How it was run: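 Visual cytotoxicity was scored in uninfected cells of the same host monolayers used for the plaque assays, on a 0 to 4+ scale at 35- and 60-fold magnification, at the time plaques were counted.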

Mus musculus [17] = test: Compound was evaluated for percent mortality of mice inoculated with murine cytomegalovirus at a concentration of 50 mg/kg at 6 h; type: ADME, organism-based; set-up: dose 50 mg/kg; details: in vivo
How it was run: (§2)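 Three-week-old female Swiss Webster mice infected ip with 2×10^5 PFU MCMV Smith strain; groups of 15 given drug ip twice daily for 5 days, starting 6, 24 or 48 h after inoculation. Toxicity controls received drug without virus. Mortality followed daily for 21 days; final mortality compared with placebo by Fisher Exact Test.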

Mus musculus [18] = test: Compound was evaluated for percent mortality of mice inoculated with murine cytomegalovirus at a concentration of 50 mg/kg; drug toxicity control; type: functional; how it was run: as §2
Mus musculus [19] = test: Compound was evaluated for 15 mice treated ip twice daily for 5 days at a dose of 16.7 mg/kg at 6 hr followed (MCMV) virus inoculation; type: functional; details: route intraperitoneal; how it was run: as §1
Mus musculus [20] = test: Compound was evaluated for percent mortality of mice inoculated with murine cytomegalovirus at a concentration of 50 mg/kg at 24 h; type: ADME, organism-based; set-up: dose 50 mg/kg; details: in vivo; how it was run: as §2
Mus musculus [21] = organism: Mus musculus; test: Cytotoxicity of human simplex virus type 1 in mouse embryo fibroblasts cells; details: Fibroblast
Human alphaherpesvirus 1 [22] = test: Inhibition of herpes simplex virus (HSV-1) in plaque reduction assay; type: functional, organism-based
How it was run: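 HSV-1 S-148 strain plaque reduction in BSC-1 monkey kidney monolayers, with about 100 PFU inoculum and compound dissolved in the overlay medium. IC50 came from linear regression of percent inhibition against log concentration, with a positive control in each set.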

Mus musculus [23] = test: Compound was evaluated for 15 mice treated ip twice daily for 5 days at a dose of 1.9 mg/kg at 48 hr followed (MCMV) virus inoculation; type: functional; details: route intraperitoneal; how it was run: as §1
Mus musculus [24] = test: Compound was evaluated for percent mortality of mice inoculated with murine cytomegalovirus at a concentration of 1.9 mg/kg at 6 h; type: organism-based; set-up: dose 1.9 mg/kg; details: in vivo; how it was run: as §1
Mus musculus [25] = test: Compound was evaluated for percent mortality of mice inoculated with murine cytomegalovirus at a concentration of 1.9 mg/kg at 48 h; type: organism-based; set-up: dose 1.9 mg/kg; details: in vivo; how it was run: as §1
Mus musculus [26] = test: Compound was evaluated for 15 mice treated ip twice daily for 5 days at a dose of 50 mg/kg at 24 h followed (MCMV) virus inoculation; type: functional; details: route intraperitoneal; how it was run: as §1
Mus musculus [27] = test: Compound was evaluated for percent mortality of mice inoculated with murine cytomegalovirus at a concentration of 1.9 mg/kg at 24 h; type: organism-based; set-up: dose 1.9 mg/kg; details: in vivo; how it was run: as §1
Mus musculus [28] = test: Compound was evaluated for 15 mice treated ip twice daily for 5 days at a dose of 16.7 mg/kg followed (MCMV) virus inoculation; type: functional; details: route intraperitoneal

Nc1ncnc2c1c(Br)cn2COC(CO)CO
IC90 (Human alphaherpesvirus 1 [1]): 17000 nM
Mortality (Mus musculus [2]): 87%
MDD (Mus musculus [3]): 8.8
Activity (Mus musculus [4]): 0
Activity (Mus musculus [5]): 13
MDD (Mus musculus [6]): 6.2
Activity (Mus musculus [7]): 1
Activity (Mus musculus [8]): 9
pIC50 (Neoplastic cell line): < 4.00
MDD (Mus musculus [9]): 8
MDD (Mus musculus [10]): 7.5
Activity (Mus musculus [11]): 3
MDD (Mus musculus [12]): 8.7
pIC50 [13]: 6.52
MDD (Mus musculus [14]): 5.5
pIC50 [15]: 5.72
pIC50 [16]: < 4.00
Mortality (Mus musculus [17]): 60%
mortality at 50 mg/kg (Mus musculus [18]): 0%
Activity (Mus musculus [19]): 9
Mortality (Mus musculus [20]): 93%
pIC50 (Mus musculus [21]): < 3.80
pIC50 (Human alphaherpesvirus 1 [22]): 5.70
Activity (Mus musculus [23]): 10
Mortality (Mus musculus [24]): 33%
Mortality (Mus musculus [25]): 67%
Activity (Mus musculus [26]): 14
Mortality (Mus musculus [27]): 60%
Activity (Mus musculus [28]): 1

Source: ChEMBL document CHEMBL1124846, “Synthesis, antiproliferative, and antiviral activity of certain 4-substituted and 4,5-disubstituted 7-[(1,3-dihydroxy-2-propoxy)methyl]pyrrolo[2,3-d]pyrimidines” (J Med Chem, 1990)
